The structures appear in SMILES notation. pKi: −log10 of the molar value. Square brackets hold non-standard residues; d marks the D form. Peptide text beside a SMILES is read from it. * marks the point of attachment. X1 = CC(C)C[C@@H](C(=O)*)N1C(=O)N[C@H](Cc2c[nH]c3ccccc23)C1=O A value given as a limit tells only on which side of the number the result lay.

Ki data for 13 molecules are collected here from ChEMBL document CHEMBL1133454, “Structure-activity studies of reduced-size gonadotropin-releasing hormone agonists derived from the sequence of an endothelin antagonist” (J Med Chem, 2000).

Test [1] addresses T1, Gonadotropin-releasing hormone receptor (Rattus norvegicus, UniProt P30969).
T1 sequence (P30969 whole entry): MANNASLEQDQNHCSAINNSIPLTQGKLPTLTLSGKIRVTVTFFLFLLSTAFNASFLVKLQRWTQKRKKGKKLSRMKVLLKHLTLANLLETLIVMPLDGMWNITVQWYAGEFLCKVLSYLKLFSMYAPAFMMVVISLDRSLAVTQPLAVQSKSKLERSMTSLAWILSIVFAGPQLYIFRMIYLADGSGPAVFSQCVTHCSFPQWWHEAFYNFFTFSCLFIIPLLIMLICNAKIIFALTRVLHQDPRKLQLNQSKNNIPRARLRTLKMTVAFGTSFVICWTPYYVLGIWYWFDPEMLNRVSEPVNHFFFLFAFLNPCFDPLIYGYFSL
Nature of the test: Inhibition constant for the displacement of specific binding of [125I][D-Lys6]-GnRH (Kd=177 pM) bound to rat pituitary membranes. The format is cell membranes, Membrane. Put shortly: (§1)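 Membranes from proestrous Wistar-derived rat pituitaries (25 μg protein/tube) incubated 90 min at 4 °C with 23.5 pM 125I-[D-Lys6]GnRH plus increasing unlabeled peptide (up to 10 μM, DMSO ≤1%) in 10 mM Tris-HCl/0.1% BSA. Filtration on GF/C, gamma counting. Nonspecific binding from 1 μM [D-Lys6]GnRH. Ki fitted from displacement curves; two experiments in triplicate, mean ± SEM.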

The target in test [2] is T1, Gonadotropin-releasing hormone receptor. Nature of the test: Inhibition constant for the displacement of specific binding of [125I][D-Lys6]-GnRH (Kd=177 pM) bound to rat pituitary membranes; No significant binding at 10 uM. The format is cell membranes, Membrane. The method in brief: as §1
Test [3] deals with T2, Endothelin receptor (Rattus norvegicus, UniProt P26684+P21451).
T2 sequence (P26684 whole entry): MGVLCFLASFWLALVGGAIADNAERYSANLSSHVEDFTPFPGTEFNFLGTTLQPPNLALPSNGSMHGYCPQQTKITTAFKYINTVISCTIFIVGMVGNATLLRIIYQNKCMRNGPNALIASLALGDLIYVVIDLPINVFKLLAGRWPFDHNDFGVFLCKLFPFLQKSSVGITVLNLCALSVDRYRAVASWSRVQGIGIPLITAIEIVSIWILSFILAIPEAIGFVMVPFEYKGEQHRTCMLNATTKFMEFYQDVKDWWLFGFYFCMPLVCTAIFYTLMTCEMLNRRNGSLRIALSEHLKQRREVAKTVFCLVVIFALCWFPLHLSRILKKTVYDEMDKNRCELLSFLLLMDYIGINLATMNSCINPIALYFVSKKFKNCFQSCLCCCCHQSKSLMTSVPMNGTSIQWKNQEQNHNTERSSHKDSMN
T2 sequence (P21451 whole entry): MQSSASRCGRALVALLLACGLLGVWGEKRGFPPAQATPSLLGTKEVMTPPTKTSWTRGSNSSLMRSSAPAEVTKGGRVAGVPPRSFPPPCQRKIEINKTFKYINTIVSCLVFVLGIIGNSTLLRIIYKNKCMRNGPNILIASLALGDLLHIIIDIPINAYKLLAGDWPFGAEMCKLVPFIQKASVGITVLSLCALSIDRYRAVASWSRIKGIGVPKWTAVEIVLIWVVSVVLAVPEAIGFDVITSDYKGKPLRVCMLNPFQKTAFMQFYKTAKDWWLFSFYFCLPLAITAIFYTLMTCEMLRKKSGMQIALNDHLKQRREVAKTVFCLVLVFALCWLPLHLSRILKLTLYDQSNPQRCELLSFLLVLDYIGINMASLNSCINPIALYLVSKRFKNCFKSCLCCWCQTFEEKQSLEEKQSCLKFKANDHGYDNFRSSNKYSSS
The test is described as follows: Inhibition constant for the displacement of specific binding of [125I]-ET (Kd=2 nM) bound to rat pituitary membrane. It counts as tissue-based, Pituitary gland.

Regarding `CC[C@H](C)[C@H](N)C(=O)N[C@H](C(=O)N[C@@H](Cc1c[nH]c2ccccc12)C(=O)N[C@H](Cc1c[nH]cn1)C(=O)N[C@@H](CC(C)C)C(=O)N[C@@H](CC(=O)O)C(=O)O)[C@@H](C)CC`, the pKi – broadly, the negative decadic logarithm of the Ki, by convention in mol/L – in test [1] is 6.30.

In the case of `CC[C@H](C)[C@H](N)C(=O)N[C@H](C(=O)N[C@@H](Cc1ccccc1)C(=O)N[C@H](Cc1c[nH]c2ccccc12)C(=O)N[C@@H](CC(C)C)C(=O)N[C@@H](CC(=O)O)C(=O)O)[C@@H](C)CC`, the Ki (usually the dissociation constant of the complex between target and ligand, obtained from inhibition or displacement) in test [2] is recorded as “Not Active”.

In test [1], `CC[C@H](C)[C@H](N)C(=O)N[C@H](C(=O)N[C@@H](Cc1c[nH]c2ccccc12)C(=O)N[C@H](Cc1c[nH]c2ccccc12)C(=O)N[C@@H](CC(C)C)C(=O)N[C@@H](CC(=O)O)C(=O)O)[C@@H](C)CC` had a negative-log Ki (pKi) of 6.15.

`CC[C@H](C)[C@H](N)C(=O)N[C@H](C(=O)N[C@@H](Cc1c[nH]cn1)C(=O)N[C@H](Cc1c[nH]c2ccccc12)C(=O)N[C@@H](CC(C)C)C(=O)N[C@@H](CC(=O)O)C(=O)O)[C@@H](C)CC`: in test [2], the Ki result is given as “Not Active”.

For the molecule `CC[C@H](C)[C@H](N)C(=O)N[C@H](C(=O)N[C@@H](Cc1c[nH]c2ccccc12)C(=O)N[C@@H](Cc1c[nH]c2ccccc12)C(=O)N[C@@H](CC(C)C)C(=O)N[C@@H](CC(=O)O)C(=O)O)[C@@H](C)CC`, the pKi in test [1] is 5.40.

In turn, `CC[C@H](C)[C@H](N)C(=O)N[C@H](C(=O)N[C@@H](Cc1c[nH]c2ccccc12)C(=O)N[C@H](C)C(=O)N[C@@H](CC(C)C)C(=O)N[C@@H](CC(=O)O)C(=O)O)[C@@H](C)CC` gave a negative logarithm of the Ki (pKi) in test [1] of less than 5.00.

With `CC[C@H](C)[C@H](N)C(=O)N[C@H](C(=O)N[C@@H](Cc1c[nH]c2ccccc12)C(=O)N[C@H](Cc1ccccc1)C(=O)N[C@@H](CC(C)C)C(=O)N[C@@H](CC(=O)O)C(=O)O)[C@@H](C)CC`, in test [1], the pKi is 5.10.

Take `CC[C@H](C)[C@H](NC(=O)[C@H](CCCNC(=N)N)NC(=O)[C@H](CC(C)C)NC(=O)[C@@H](Cc1c[nH]c2ccccc12)NC(C)=O)C(=O)N[C@H](C(=O)N[C@@H](Cc1c[nH]c2ccccc12)C(=O)O)[C@@H](C)CC`: in test [1], the pKi is 5.70.

In turn, `CC[C@H](C)[C@@H]1NC(=O)CSC[C@@H](C(=O)O)NC(=O)[C@H](CC(C)C)NC(=O)[C@@H](Cc2c[nH]c3ccccc23)NC(=O)[C@H](Cc2c[nH]c3ccccc23)NC(=O)[C@H]([C@@H](C)CC)NC1=O` had a pKi in test [1] of 6.49.

In the case of `CC[C@H](C)[C@@H]1NC(=O)[C@H](CC(=O)O)NC(=O)[C@H](CC(C)C)NC(=O)[C@@H](Cc2c[nH]c3ccccc23)NC(=O)[C@H](Cc2c[nH]c3ccccc23)NC(=O)[C@H]([C@@H](C)CC)NC1=O`, the pKi in test [1] is 6.15.

In turn, `CC[C@H](C)[C@H](NC(=O)[C@H](CC(=O)O)NC(=O)[C@H](CC(C)C)NC(=O)[C@H](N)Cc1c[nH]c2ccccc12)C(=O)N[C@H](C(=O)N[C@@H](Cc1c[nH]c2ccccc12)C(=O)O)[C@@H](C)CC` registered a Ki in test [3] of 55 µM. In test [1], this molecule showed a pKi of 5.10.

In turn, `CC[C@H](C)[C@H](NC(=O)[C@H](CC(=O)O)NC(=O)[C@H](CC(C)C)NC(=O)[C@@H](Cc1c[nH]c2ccccc12)NC(C)=O)C(=O)N[C@H](C(=O)N[C@@H](Cc1c[nH]c2ccccc12)C(=O)O)[C@@H](C)CC` (Ac-[dW]LDIIW-OH) gave a pKi in test [1] of 5.72.

In test [3], `CC[C@H](C)[C@H](NC(=O)[C@H](CC(=O)O)NC(=O)[C@H](CC(C)C)N1C(=O)N[C@H](Cc2c[nH]c3ccccc23)C1=O)C(=O)N[C@H](C(=O)N[C@@H](Cc1c[nH]c2ccccc12)C(=O)O)[C@@H](C)CC` (X1-DIIW-OH) showed a Ki of 6 µM. This molecule showed a pKi in test [1] of 6.64.
